Key:
[1] = test system: Hh signaling in Sufu-/- MEFs; test: Gli1 and Ptc1 mRNA transcripts in Sufu-/- mouse embryonic fibroblasts; assay type: cell-based; details: 10 μM, normalized to GAPDH
[2] = test system: Hh signaling (Shh-Light2 cells); test: Gli-luciferase reporter in Shh-Light2 cells stimulated with Shh; assay type: cell-based, mouse; details: for Shh-responsive Gli-luciferase reporter activity: stimulated with Shh conditioned medium, significant starting at 1 μM
Outline: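 Mouse Shh-Light2 Gli-responsive luciferase reporter cells were stimulated with Shh conditioned medium and then treated with increasing concentrations of test compound. Luciferase output was read as relative luciferase units (RLU), n = 4 per condition, reported as mean ± SEM with p-values.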

[3] = test system: Gli2FL nuclear accumulation; test: Western blot of nuclear full length Gli2 in SAG-stimulated NIH3T3 cells; assay type: cell-based; details: SAG 100 nM 1.5 h; Egm 10 μM, FSK 30 μM
Outline: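 NIH3T3 cells were left unstimulated or stimulated with SAG (100 nM, 1.5 h), alone or with test compound (10 μM) or forskolin (30 μM), then fractionated. Full-length Gli2 was blotted in nuclear (Lamin-A/C control, n = 4) and whole-cell (α-tubulin control, n = 2) fractions. Output was the ratio of normalized nuclear to normalized whole-cell Gli2.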

[4] = test system: Gli3FL to Gli3R processing; test: Western blot of Gli3 processing in SAG-stimulated C3H10T1/2 cells; assay type: cell-based; details: SAG 100 nM 24 h; Egm 10 μM, FSK 30 μM
Outline: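 C3H10T1/2 cells were left unstimulated or stimulated with SAG (100 nM, 24 h), alone or with test compound (10 μM) or forskolin (30 μM). Whole-cell lysates were immunoblotted for full-length and repressor Gli3, with α-tubulin as loading control and infrared detection; n = 3.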

[5] = test system: Gli2-driven Gli-Luc activity; test: Gli-Luc activity in cells transiently overexpressing Gli2; assay type: cell-based; details: transient Gli2 overexpression
PKA [6] = test: Western blot of phospho-T197-PKA in NIH3T3 whole cell lysates; assay type: cell-based; details: SAG 20 nM plus 5 μM compound
Outline: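 NIH3T3 cells were left unstimulated or treated with SAG (20 nM), with or without test compound (5 μM). Whole-cell lysates were immunoblotted for phospho-T197 PKA catalytic subunit, with α-tubulin as loading control.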

[7] = test system: BMP (Bone Morphogenic Protein) signaling; test: BMP developmental signaling pathway test; assay type: cell-based
PDE11A4 = PDE11A4 (Homo sapiens, UniProt Q9HCR9); test: PDE dose-response assay, PDE11A4; assay type: biochemical
PDE3A = PDE3A (Homo sapiens, UniProt Q14432); test: PDE dose-response assay, PDE3A; assay type: biochemical
[8] = test system: Hh signaling (Shh-Light2 cells); test: Gli-Luc reporter stimulated with Smo agonist purmorphamine; assay type: cell-based, mouse; details: purmorphamine 3 μM; significant starting at 0.5 μM
PKA [9] = test: Immunostaining of phospho-T197-PKA in NIH3T3 cells; assay type: cell-based; details: SAG 20 nM plus 5 μM compound
21 phosphatases = test: Counter-screen, phosphatase panel
[10] = test system: primary cilium of NIH3T3 cells; test: Cilium structure and IFT88 in NIH3T3 cells; assay type: cell-based
[11] = test system: Hh-target gene Patched (Ptc)-1 expression; test: Whole-mount in situ hybridization for Ptc1 in zebrafish embryos; assay type: in vivo; details: 1 μM; 12 hpf and 48 hpf
[12] = test system: Gli2 ciliary localization in MEFs; test: Gli2 trafficking to primary cilium in SAG-stimulated MEFs; assay type: cell-based, mouse; details: co-treatment SAG 20 nM and 5 μM compound
PDE10A2 = PDE10A2 (Homo sapiens, UniProt Q9Y233); test: PDE dose-response assay, PDE10A2; assay type: biochemical
PDE4D3 = PDE4D3 (Homo sapiens, UniProt Q08499); test: PDE dose-response assay, PDE4D3; assay type: biochemical
Smo = Smo (Homo sapiens, UniProt Q99835); assay type: binding; details: 5 nM BODIPY-cyclopamine; concentrations up to 10 μM
442 kinases = test: Counter-screen, kinase panel
[13] = test system: PDE4D3-induced Hh signaling (Shh-Light2 cells); test: Hh reporter activity in Shh-Light2 cells transfected with PDE4D3; assay type: cell-based, mouse; details: 5 μM
Outline: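 Hh reporter cells were transiently transfected with wild-type PDE4D3, dominant-negative PDE4D3 or empty pCS2 vector as control. Wild-type transfectants received 5 μM test compound. Reporter activity is reported as mean ± SEM and compared with vector control or untreated wild-type transfectants.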

PDE super-family members = test: In vitro PDE activity screen across PDE super-family members; assay type: biochemical; details: 20 μM; PDE4D3 and three other members

Sequence of PDE4D3 (Q08499 1-673 isoform Q08499-2): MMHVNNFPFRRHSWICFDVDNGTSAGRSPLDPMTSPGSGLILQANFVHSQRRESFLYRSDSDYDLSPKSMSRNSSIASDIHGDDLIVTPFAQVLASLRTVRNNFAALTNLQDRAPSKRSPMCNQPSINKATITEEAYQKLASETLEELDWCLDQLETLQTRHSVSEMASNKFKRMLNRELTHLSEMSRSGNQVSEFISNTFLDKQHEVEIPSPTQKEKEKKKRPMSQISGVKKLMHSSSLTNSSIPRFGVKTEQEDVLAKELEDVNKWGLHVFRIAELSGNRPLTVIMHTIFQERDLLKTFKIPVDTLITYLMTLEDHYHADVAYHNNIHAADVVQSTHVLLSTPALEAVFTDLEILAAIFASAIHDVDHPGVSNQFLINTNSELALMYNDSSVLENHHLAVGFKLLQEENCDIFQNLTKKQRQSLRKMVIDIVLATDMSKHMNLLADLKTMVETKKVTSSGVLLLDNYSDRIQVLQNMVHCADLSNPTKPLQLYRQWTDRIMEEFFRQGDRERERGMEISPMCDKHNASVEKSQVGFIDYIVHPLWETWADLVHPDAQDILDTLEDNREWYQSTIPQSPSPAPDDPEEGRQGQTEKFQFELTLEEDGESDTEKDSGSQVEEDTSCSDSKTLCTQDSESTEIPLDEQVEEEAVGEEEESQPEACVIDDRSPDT
Sequence of PDE10A2 (Q9Y233 267-1055, species assumed): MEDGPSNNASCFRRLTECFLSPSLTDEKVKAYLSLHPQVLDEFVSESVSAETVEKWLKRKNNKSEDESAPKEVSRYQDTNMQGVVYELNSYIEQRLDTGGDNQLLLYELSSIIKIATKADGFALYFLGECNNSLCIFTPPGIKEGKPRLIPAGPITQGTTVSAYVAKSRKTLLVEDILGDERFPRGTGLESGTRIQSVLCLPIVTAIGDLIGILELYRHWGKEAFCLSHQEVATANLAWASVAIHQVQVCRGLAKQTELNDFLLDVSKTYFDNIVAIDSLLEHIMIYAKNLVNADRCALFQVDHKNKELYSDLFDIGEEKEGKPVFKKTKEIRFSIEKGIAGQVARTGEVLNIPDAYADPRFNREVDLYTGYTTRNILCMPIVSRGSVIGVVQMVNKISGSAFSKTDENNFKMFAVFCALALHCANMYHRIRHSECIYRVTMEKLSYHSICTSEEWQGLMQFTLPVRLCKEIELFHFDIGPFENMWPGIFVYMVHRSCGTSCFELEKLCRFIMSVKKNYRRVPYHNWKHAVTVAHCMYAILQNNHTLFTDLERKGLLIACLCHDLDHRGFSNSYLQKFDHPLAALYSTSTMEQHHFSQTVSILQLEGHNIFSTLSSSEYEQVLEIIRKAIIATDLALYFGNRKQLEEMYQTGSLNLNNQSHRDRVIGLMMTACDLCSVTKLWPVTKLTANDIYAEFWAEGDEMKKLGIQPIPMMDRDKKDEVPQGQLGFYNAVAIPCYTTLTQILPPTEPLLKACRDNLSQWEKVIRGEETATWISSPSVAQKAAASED
Sequence of PDE3A (Q14432 whole entry, species assumed): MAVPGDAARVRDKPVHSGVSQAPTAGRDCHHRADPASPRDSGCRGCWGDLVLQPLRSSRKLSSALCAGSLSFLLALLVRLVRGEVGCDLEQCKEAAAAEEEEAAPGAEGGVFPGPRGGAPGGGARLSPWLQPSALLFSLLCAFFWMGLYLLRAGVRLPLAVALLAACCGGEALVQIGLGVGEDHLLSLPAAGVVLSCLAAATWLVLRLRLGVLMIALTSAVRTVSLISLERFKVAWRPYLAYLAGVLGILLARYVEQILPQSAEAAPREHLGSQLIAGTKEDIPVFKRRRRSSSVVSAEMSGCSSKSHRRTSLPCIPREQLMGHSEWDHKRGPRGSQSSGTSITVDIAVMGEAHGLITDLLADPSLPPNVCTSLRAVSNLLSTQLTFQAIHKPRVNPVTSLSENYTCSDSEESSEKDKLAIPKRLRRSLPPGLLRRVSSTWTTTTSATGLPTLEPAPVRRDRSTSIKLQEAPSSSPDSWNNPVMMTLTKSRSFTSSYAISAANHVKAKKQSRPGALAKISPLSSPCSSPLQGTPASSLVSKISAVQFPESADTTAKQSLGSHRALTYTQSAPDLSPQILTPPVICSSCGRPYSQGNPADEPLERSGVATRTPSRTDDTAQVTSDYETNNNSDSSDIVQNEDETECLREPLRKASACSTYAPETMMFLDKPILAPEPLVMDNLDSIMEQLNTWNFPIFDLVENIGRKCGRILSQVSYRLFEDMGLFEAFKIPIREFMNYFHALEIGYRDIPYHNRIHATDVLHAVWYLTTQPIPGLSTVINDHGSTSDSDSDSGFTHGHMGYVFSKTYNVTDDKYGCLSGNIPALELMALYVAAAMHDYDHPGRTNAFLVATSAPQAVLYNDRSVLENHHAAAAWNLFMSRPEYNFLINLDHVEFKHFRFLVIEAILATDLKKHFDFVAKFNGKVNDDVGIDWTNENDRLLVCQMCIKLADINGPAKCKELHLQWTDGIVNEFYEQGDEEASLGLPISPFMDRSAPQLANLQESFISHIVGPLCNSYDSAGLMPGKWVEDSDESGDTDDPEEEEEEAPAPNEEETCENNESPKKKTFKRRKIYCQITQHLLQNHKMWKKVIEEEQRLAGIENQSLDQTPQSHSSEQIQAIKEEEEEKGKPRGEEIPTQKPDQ
Sequence of Smo (Q99835 28-787): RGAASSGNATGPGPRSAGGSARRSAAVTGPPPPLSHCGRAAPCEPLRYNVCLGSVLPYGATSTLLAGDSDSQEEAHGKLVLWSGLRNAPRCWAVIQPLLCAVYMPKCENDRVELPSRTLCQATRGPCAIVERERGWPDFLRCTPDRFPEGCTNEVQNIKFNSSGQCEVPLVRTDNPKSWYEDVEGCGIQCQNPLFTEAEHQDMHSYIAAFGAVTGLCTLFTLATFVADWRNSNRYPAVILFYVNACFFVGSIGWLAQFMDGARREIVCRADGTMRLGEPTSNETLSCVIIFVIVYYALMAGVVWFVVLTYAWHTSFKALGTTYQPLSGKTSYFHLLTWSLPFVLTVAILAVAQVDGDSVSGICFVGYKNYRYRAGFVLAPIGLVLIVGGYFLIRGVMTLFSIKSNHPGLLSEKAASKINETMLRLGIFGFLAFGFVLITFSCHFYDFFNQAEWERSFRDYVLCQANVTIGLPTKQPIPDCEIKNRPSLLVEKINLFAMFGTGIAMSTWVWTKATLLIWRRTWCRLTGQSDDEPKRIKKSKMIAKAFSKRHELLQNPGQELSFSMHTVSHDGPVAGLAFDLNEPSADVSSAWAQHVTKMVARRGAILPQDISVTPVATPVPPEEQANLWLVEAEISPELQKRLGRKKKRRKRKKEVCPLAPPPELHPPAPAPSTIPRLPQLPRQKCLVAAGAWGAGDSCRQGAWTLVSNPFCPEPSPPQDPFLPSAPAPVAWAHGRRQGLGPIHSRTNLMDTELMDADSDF
Sequence of PDE11A4 (Q9HCR9 whole entry, species assumed): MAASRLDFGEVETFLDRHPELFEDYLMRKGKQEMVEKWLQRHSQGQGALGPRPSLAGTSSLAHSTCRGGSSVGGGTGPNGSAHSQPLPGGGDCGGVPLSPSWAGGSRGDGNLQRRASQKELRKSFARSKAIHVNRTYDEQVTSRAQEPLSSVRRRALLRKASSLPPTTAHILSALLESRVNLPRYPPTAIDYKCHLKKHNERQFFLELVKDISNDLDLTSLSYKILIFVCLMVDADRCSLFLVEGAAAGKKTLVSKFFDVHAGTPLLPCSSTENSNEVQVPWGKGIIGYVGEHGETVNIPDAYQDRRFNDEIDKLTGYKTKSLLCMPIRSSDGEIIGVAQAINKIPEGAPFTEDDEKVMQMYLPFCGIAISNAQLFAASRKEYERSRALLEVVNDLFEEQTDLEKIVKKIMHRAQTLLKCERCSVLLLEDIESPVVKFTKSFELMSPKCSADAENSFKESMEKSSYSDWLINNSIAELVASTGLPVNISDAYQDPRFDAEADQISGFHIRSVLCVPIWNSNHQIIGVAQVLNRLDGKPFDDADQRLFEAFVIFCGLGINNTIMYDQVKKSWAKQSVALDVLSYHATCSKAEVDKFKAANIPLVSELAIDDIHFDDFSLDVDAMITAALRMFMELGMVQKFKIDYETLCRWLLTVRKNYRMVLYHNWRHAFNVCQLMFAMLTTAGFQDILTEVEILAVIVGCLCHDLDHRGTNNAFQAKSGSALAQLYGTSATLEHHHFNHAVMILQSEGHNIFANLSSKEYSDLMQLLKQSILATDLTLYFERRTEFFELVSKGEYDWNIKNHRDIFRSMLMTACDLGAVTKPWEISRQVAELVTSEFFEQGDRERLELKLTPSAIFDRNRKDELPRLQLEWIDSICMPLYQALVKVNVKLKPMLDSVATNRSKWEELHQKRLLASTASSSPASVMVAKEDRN

Which results are given for `CC1=C2C[C@H]3[C@@H](CC=C4C[C@@H](O)CC[C@@]43C)[C@@H]2CC[C@]12O[C@@H]1C[C@H](C)CN[C@H]1[C@H]2C` [cyclopamine, reference compound]?
Gli1 transcription level [1]: no inhibition; Ptc1 transcription level [1]: no inhibition

Which results are given for `COc1ccc(C2CNC(=O)C2)cc1OC1CCCC1` (stereo not drawn) [rolipram]?
potency in Gli-Luc reporter assay relative to eggmanone ([2]; stimulated with Shh): lower potency than eggmanone; Shh-responsive Gli-luciferase reporter activity [2]: did reduce Hh signaling levels

`C=C[C@@]1(C)CC(=O)[C@]2(O)[C@@]3(C)[C@@H](O)CCC(C)(C)[C@@H]3[C@H](O)[C@H](OC(C)=O)[C@@]2(C)O1` [forskolin, reference compound] was tested. Which “nuclear accumulation of Gli2FL” value [3] did it give?
Its value is “inhibited”.

And the Gli3R formation [4]?
Its Gli3R formation is “restored Gli3R formation”.

How did the “Gli-Luc activity in cells overexpressing Gli2” value [5] turn out when `C=C(C)Cn1c(SCC(=O)c2cccs2)nc2sc3c(c2c1=O)CCCC3` [eggmanone, 3-(2-methylallyl)-2-((2-oxo-2-(thiophen-2-yl)ethyl)thio)-5,6,7,8-tetrahydrobenzo[4,5]thieno[2,3-d]pyrimidine-4(3H)-one] was run?
Its value is “retained Gli-Luc activity”.

What about the “p-PKA levels in whole cell lysates” value (PKA [6]) of the same compound?
The value was “no significant increase”.

And the “effect on BMP signaling” value [7]?
The value was “not perturbed”.

And the IC50 (PDE11A4)?
The IC50 was 4.08 µM.

And the IC50 (PDE3A)?
Its IC50 is 3 µM.

What about the “nuclear accumulation of Gli2FL” value [3] of the same compound?
Its value is “inhibited”.

What about the “purmorphamine-induced Gli-Luc reporter activity” value [8] of the same compound?
Its value is “inhibited purmorphamine-induced (3 μM) Gli-Luc reporter activity in a dose-dependent manner”.

And the “phospho-T197-PKA at base of primary cilium / basal body” value (PKA [9])?
The value was “significant increase in PKA activity at the base of the primary cilium”.

And the “inhibition of phosphatases in panel” value (21 phosphatases)?
The value was no more than 50%.

And the “ciliary transport protein IFT88” value [10]?
Its value is “remained intact”.

What about the “cilium structure (Arl13b staining)” value [10] of the same compound?
Its value is “unaffected”.

And the “Ptc1 expression in adaxial cells, pectoral fin fields and somites” value [11]?
The value was “abrogation of the Hh-target gene Patched (Ptc)-1 expression”.

What about the “Gli2 localization to primary cilium” value [12] of the same compound?
The value was “properly localized to the proximal tip of the cilium”.

And the IC50 (PDE10A2)?
The IC50 was 3.05 µM.

And the IC50 (PDE4D3)?
The IC50 was 72 nM.

And the “selectivity for PDE4D3 over other PDEs” value (PDE4D3; versus PDE3A, PDE10A2, PDE11A4)?
The value was 40- to 50 fold.

What about the Gli3R formation [4] of the same compound?
The Gli3R formation was “restored Gli3R formation”.

And the “competition for Smo binding with BODIPY-cyclopamine” value (Smo)?
Its value is “failed to compete”.

And the “Shh-responsive Gli-luciferase reporter activity” value [2]?
The value was “inhibited Hh-inducible Gli-responsive luciferase (Gli-Luc) activity in a dose-dependent manner”.

What about the “inhibition of kinases in panel” value (442 kinases) of the same compound?
Its value is no more than 50%.

What about the Gli1 transcription level [1] of the same compound?
Its Gli1 transcription level is “significantly reduced”.

And the Ptc1 transcription level [1]?
Its Ptc1 transcription level is “significantly reduced”.

And the “Hh reporter activity induced by wild type PDE4D3 overexpression” value [13]?
Its value is “abolished”.

What about the “inhibition of PDE activity” value (PDE super-family members) of the same compound?
Its value is no less than 50%.

— paper PMC4394042 (Cell reports, 2015)
